# Screening data from PubChem.
# MT1-MMP act inh: blocks activation of human MT1-MMP; P50281; HT1080 RFP-PRO-GFP cells, GFP/RFP ratio fluorescence, overnight; percent of plate control window, DMSO zero; GFP/RFP ratio change, % at 20 µM; actives 0.061% (n = 360,000); AID 651647;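 active means GFP/RFP ratio change of at least 30% with cell ATP level not reduced by more than half and red fluorescence within 50% of control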
#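 Material – HT1080 RFP-PRO-GFP cells · Control set – DMSO wells and RFP-L50D-GFP cells · Incubation – overnight cell settling, then overnight compound exposure, 37 °C, 5% CO2 · Compound dosing – single-point 20 µM compound, 1% DMSO · Read-out – GFP/RFP fluorescence ratio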
# DAGLB inhibitor: diacylglycerol lipase beta (human) inhibition. Q8NCG7. HEK293T DAGLB membrane lysate, EnzChek fluorogenic substrate. inhibition, % at 5.17 µM. actives 0.059% (n = 340,000). AID 504411; in the data active means inhibition above about 34%
# Target sequence (Q8NCG7 whole entry, looked up): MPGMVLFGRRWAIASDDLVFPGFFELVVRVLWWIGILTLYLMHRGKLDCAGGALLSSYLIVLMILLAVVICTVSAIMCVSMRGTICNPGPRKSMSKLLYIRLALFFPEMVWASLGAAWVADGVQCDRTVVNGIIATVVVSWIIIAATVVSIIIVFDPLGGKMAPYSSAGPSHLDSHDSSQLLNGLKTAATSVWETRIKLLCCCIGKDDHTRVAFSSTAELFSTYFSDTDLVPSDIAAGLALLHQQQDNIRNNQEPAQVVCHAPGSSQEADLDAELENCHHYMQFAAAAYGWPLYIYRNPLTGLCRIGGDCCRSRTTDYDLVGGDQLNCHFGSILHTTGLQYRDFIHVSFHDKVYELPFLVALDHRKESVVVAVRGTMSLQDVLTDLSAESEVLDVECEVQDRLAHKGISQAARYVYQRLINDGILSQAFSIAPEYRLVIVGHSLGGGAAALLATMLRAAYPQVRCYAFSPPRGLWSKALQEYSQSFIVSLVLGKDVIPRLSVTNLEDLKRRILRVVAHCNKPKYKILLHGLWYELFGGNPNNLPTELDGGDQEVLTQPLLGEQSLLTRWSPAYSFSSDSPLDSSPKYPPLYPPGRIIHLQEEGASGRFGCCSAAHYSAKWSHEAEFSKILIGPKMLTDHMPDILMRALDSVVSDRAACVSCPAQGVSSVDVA
# SKN-1 block: blocks SKN-1 activity in C. elegans. inhibition, % at 21.8 µM. C. elegans VP596 Pgst-4::GFP/RFP ratio, acrylamide-induced, 24 h. actives 0.49% (n = 360,000);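 active means interference check ratio from 0.5 to 1.5 plus GFP to RFP signal ratio inhibition reaching or exceeding a fixed threshold, cut at about 30% in these data, passing the limit was not always enough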
# PolyA inhibitor: blocks polyadenylation in yeast reporter cells; activity score, % at 12 µM; actives 0.02% (n = 300,000); S. cerevisiae SKY197-pL101 polyadenylation reporter, beta-gal luminescence; efflux-impaired pdr1/pdr3 knockout yeast; score 100 = 6 SD above DMSO; AID 1875;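 active means lowest replicate activity score at least 50, where 100 means six control SD above control mean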;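 further: yeast exposed to compound for 9 h at 30 °C; higher score means more reporter readthrough which indicates perturbed polyadenylation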
# Tn7 DDE FP: DD(E)-Tn7 binding inhibition, primary FP screen; actives 0.13% (n = 370,000); inhibition, % at 8.3 µM; AID 720508; FP displacement of FITC-Tn7 peptide from fibrin DD(E); 0% = median of compound wells per plate;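 active means inhibition above the mean of compounds falling within the control limits plus 3 SD of them, cut at about 14% in these data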
#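 Test system – human fibrin DD(E) · Times – 10 min preincubation, 3 h with tracer, room temperature · Detection – fluorescence polarization of the labelled Tn7 tracer · Measure – percent inhibition normalized to high-control wells · Benchmarks – high control wells with 10 µM unlabelled Aha-Tn7 peptide (full inhibition) · Repeats – singlicate testing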
# DDE Tn6 FP inh: disrupts Tn6 cyclic peptide binding to fibrin D-Dimer-E complex; P02675; Fibrin DD(E) TRITC-Tn6 fluorescence polarization displacement; inhibition, % at 8.3 µM; actives 0.21% (n = 370,000); AID 720509;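 active means inhibition above a per-campaign cutoff: mean of compounds within control limits plus 3 SD, cut at about 15% in these data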
# Hits are given with their value; - = inactive; . = not tested or not shown. A selection: hits, their analogues and other compounds. The true share with any hit is near 0.9%.
SMILES,MT1-MMP act inh,DAGLB inhibitor,SKN-1 block,PolyA inhibitor,Tn7 DDE FP,DDE Tn6 FP inh
O=C(NCCCn1ccnc1)c1cccc(Br)c1,-,-,-,-,-,-
COc1ccc(/C(N)=N/OC(=O)c2ccc(Br)o2)cc1,-,-,-,-,-,-
CCOc1ccc(-c2nc(N)ncc2Oc2cccc(OC)c2)c(O)c1,-,-,37,-,-,-
CC(=O)N(/N=C1\Sc2ccccc2C1=O)c1ccccc1C,-,-,40,-,-,-
COc1ccc(CN2CN3Cc4ccccc4C3CS2(=O)=O)cc1 (centres undefined),.,.,.,.,-,-
CC(=O)Oc1ccc(C(=O)O)cc1OC(C)=O,-,-,-,-,-,-
O=[N+]([O-])c1cnc2ccccc2c1Sc1ccccc1,.,.,.,.,-,-
Cc1ccc(NC(=O)CSc2nc(N)cc(=O)[nH]2)cc1S(=O)(=O)N1CCCCCC1,-,-,53,.,-,-
O=C(COC(=O)CSc1ccc(Br)cc1)NCc1ccco1,-,-,-,-,-,-
Nc1ccn([C@@H]2O[C@H](CO)[C@@H](O)[C@@H]2O)c(=O)n1,-,-,-,-,15,16
Cc1oc(C)c2c(=O)ccc3c(c12)OC(N)=C(C#N)C3c1ccccc1 (centres undefined),-,-,48,-,-,-
Cc1cc2cc(CNC(=O)c3cccs3)ccc2n1C,-,-,-,-,-,-
CC(C)OC(=O)CSc1nnnn1-c1ccc2c(c1)OCCO2,-,-,45,-,-,-
Cn1c(=O)c(C(=O)NNC(=O)c2ccccc2Cl)c(O)c2ccccc21,-,-,-,88,-,-
COc1ccc(NC(=O)Nc2ccc3c(c2)C(=O)N([C@H](C)CO)C[C@H](C)[C@@H](CN(C)S(=O)(=O)c2ccc(OC)cc2)O3)cc1,-,-,-,.,-,-
Cc1csc(Sc2nc3c(c(=O)[nH]c(=O)n3C)n2Cc2ccccc2Cl)n1,-,-,-,-,-,-
CC(=O)Nc1sc(/C(C#N)=C\c2cccc(Cl)c2)nc1-c1ccc(C)cc1,-,-,35,-,-,-
C=CCN(c1ccc(C(=O)NC(C)C)cc1)S(C)(=O)=O,-,-,47,-,-,-
O=C(Nc1nc2c(ccc3ccccc32)s1)c1ccco1,-,-,81,-,-,-
Cc1cc(C(=O)CN2C(=O)NC3(CCCc4ccccc43)C2=O)c(C)n1Cc1ccccc1 (centres undefined),-,-,36,-,-,-
Cc1cc2cc(CNC(=O)C3CC3)ccc2n1C,-,-,40,-,-,-
c1cc(-c2ccsc2)n2ccnc2c1,-,.,-,.,-,-
Cc1c(C)n(Cc2ccccc2)c2ccc(C(=O)OCCN(C)C)cc12,-,-,36,-,-,-
COc1cc(SC)ccc1C(=O)Nc1nccs1,-,-,44,-,-,-
O=C(CN1CCc2onc(-c3ccc(-n4cc(-c5ccccc5)nn4)cc3)c2C1=O)N1CCOCC1,.,.,.,.,-,-
SMILES,MT1-MMP act inh,DAGLB inhibitor,SKN-1 block,PolyA inhibitor,Tn7 DDE FP,DDE Tn6 FP inh
O=S1(=O)c2ccc(N3CCCC3)cc2Oc2ccccc2CN1Cc1cn(Cc2ccc(Cl)cc2)nn1,.,.,.,.,-,-
COc1cccc(CNC(=O)C2CCN(c3nc(OC)nc(OC)n3)CC2)c1,.,.,.,.,-,-
O=C(CCc1ccccc1)N[C@H]1[C@@H](O)CCC[C@]12C(=O)N(Cc1ccccc1)c1ccccc12,.,.,.,.,-,-
N#CC1=C(N)N(c2ccc(F)cc2)C2=C(C1c1ccc(O)cc1)S(=O)(=O)CC2 (centres undefined),-,-,35,.,-,-
COc1ccc2oc(C(F)(F)C(F)F)cc(=O)c2c1,-,-,36,-,-,-
CCOC(=O)[C@]12CCCCC/C=C\1N(CCc1ccc(Cl)cc1)C(=O)[C@H]2CC(=O)NCc1ccccc1,.,.,.,.,-,-
Cc1cc(-c2nc3cc(F)ccc3s2)ccc1N,-,-,83,.,-,-
CC(=O)N1CCN(C(=O)C(Cc2ccccc2)NC(=O)c2ccccc2)CC1 (centres undefined),-,-,-,.,-,-
Cc1ccc(S(=O)(=O)N2c3ccccc3C[C@H]2CCC(=O)c2ccccc2)cc1,.,.,.,.,-,-
O=C(c1ccc(F)cc1)n1ccc2ccc(-c3ccc4ccn(Cc5ccccc5)c4c3)cc21,.,.,.,.,-,-
Cc1cc2cc(CNC(=O)Nc3ccccc3)ccc2n1C,-,-,38,-,-,-
CCOc1ccc2nc(NC(=O)CN3CCC(n4nnc5cc(C(F)(F)F)ccc54)CC3)sc2c1,-,-,39,-,-,-
Cc1cc2ncn(S(=O)(=O)N3CCOCC3)c2cc1C,-,-,-,-,-,-
O=C(Nc1nc2c(s1)CCc1ccccc1-2)c1ccco1,-,-,41,-,-,-
COc1ccc(C(=O)OCCN2CCN(C3CN(Cc4cn(Cc5ccccc5C(F)(F)F)nn4)S(=O)(=O)C3)CC2)cc1OC (centres undefined),.,.,.,.,-,-
Cc1nn2cc(-c3ccc(Cl)cc3)nc2s1,-,-,45,-,-,-
C(#CC1=CCCCC1)CNCC1CC1,.,.,.,.,-,-
CCOc1ccccc1C(=O)N1CCC(Oc2cccnc2)CC1,.,.,.,.,-,-
O=C(Oc1ccccc1)N1CCN(c2ccc(F)cc2)CC1,-,-,43,-,-,-
c1ccc(C2(Cn3ccc4ccccc43)OCCO2)cc1,-,-,44,-,-,-
CSC1=NC2(CC(c3ccccc3)Oc3cc(O)ccc32)CC(C)(C)N1 (centres undefined),-,-,43,-,-,-
Nc1ccc(-c2c3ccc(=O)cc-3oc3cc(O)ccc23)cc1C(=O)O,-,-,-,-,-,-
CCC(C)N(C(C)CC)S(=O)(=O)c1ccc2[nH]c(=O)oc2c1 (centres undefined),.,.,.,.,-,-
Cc1cc(Cl)ccc1C(=O)C1CCCN(C(=O)c2snnc2C)C1 (centres undefined),-,-,-,55,-,-
CC(=O)N1CCN(c2cc(-c3ccco3)nc3cc(-c4ccccc4)nn23)CC1,.,.,.,.,-,-
O=C(O)c1ccccc1NS(=O)(=O)c1ccc(NN=Cc2ccccc2F)c([N+](=O)[O-])c1,-,-,-,.,-,-
CSc1ccc(C2C(C#N)=C(N)N(c3ccccc3)C3=C2C(=O)CCC3)cc1 (centres undefined),-,-,-,-,-,-
COc1ccc2c(c1)Cc1sc(NC(=O)c3ccccc3)nc1-2,-,-,42,-,-,-
